Assay results: ChEMBL document CHEMBL1128264, “Second-generation leukotriene B4 receptor antagonists related to SC-41930: heterocyclic replacement of the methyl ketone pharmacophore” (J Med Chem, 1995)

Experiments:
Leukotriene B4 receptor = Leukotriene B4 receptor (Homo sapiens, UniProt Q9NPC1+Q15722); test: Inhibition of Leukotriene B4 (LTB4) induced chemotaxis.; type: functional
Homo sapiens [1] = organism: Homo sapiens; test: Tested for the ability to inhibit Leukotriene B4 (LTB4) induced degranulation.; type: functional, organism-based
How it was run: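 Human neutrophils (3 × 10⁶ in 1 mL HBSS) pretreated with 5 μg cytochalasin B for 5 min at 37 °C, then with test compound for 7 min, then stimulated with 5 × 10⁻⁸ M LTB₄ for 2 min. MPO in pellet and supernatant read spectrophotometrically (o-dianisidine/peroxide). Release is expressed as percent of total MPO after subtracting basal.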

[2] = target: T1, Leukotriene B4 receptor 1 (Homo sapiens, UniProt Q15722); test: Binding affinity for Leukotriene B4 (LTB4) receptor
How it was run: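 Human blood neutrophils (dextran sedimentation, Ficoll-paque, hypotonic lysis without BSA), 4 × 10⁶ cells with 0.6 nM [³H]LTB₄ ± test compound in 1 mL HBSS, 0 °C for 45 min; 30 μM NDGA present in some assays. Glass-fibre filtration with ice-cold HBSS washes.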

[3] = target: T1, Leukotriene B4 receptor 1; test: Binding affinity towards Leukotriene B4 (LTB4) Receptor. Experiment conducted in the absence of NDGA.
How it was run: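 Human neutrophils isolated with dextran sedimentation, Ficoll-paque and BSA-free hypotonic lysis. 4 × 10⁶ cells incubated with 0.6 nM [³H]LTB₄ ± test compound in 1 mL HBSS at 0 °C for 45 min, no NDGA. Bound ligand separated by glass-fibre filtration. Specific binding is total minus binding not displaced by 0.1 μM unlabeled LTB₄.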

Homo sapiens [4] = organism: Homo sapiens; test: Tested for the ability to inhibit Leukotriene B4 (LTB4) induced chemotaxis. Test compound added to upper and lower wells.; type: functional, organism-based
How it was run: (§1)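 Test compound is placed in both upper and lower wells. After 90 min at 37 °C, migrated cells in the lower well are Coulter-counted. Inhibition is computed after subtracting the HBSS random-migration mean.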

Canis lupus familiaris [5] = test: In vivo activity for oral administration using LTB4-induced canine intradermal chemotaxis assay.
Homo sapiens [6] = organism: Homo sapiens; test: Inhibition of fMLP-induced chemotaxis; type: functional, organism-based
Homo sapiens [7] = organism: Homo sapiens; test: Tested for the ability to inhibit Leukotriene B4 (LTB4) induced chemotaxis. (Test compound added to upper and lower wells.); type: functional, organism-based; how it was run: as §1
Mus musculus [8] = test: In vivo murine (intracolonic) SCOA-induced colitis activity of the compound.; type: functional
How it was run: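 Mouse colitis induced under light anesthesia by a single intrarectal enema of 3% acetic acid. Test compound given intrarectally 1 h before and 1 h after instillation. Colonic MPO assessed at 24 h. ED50 is in mg/kg.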

Homo sapiens [9] = organism: Homo sapiens; test: Inhibition of fMLP-induced degranulation in the PMN degranulation assay; type: functional, organism-based
Cavia porcellus [10] = test: In vivo […] (oral) SCOA-induced colitis activity of the compound.; type: functional
How it was run: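 Guinea pig colitis induced under light anesthesia by a single intrarectal enema of 4% acetic acid. Oral dosing 30 min before induction. Colonic MPO activity measured after 24 h. ED50 is in mg/kg.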

Homo sapiens [11] = organism: Homo sapiens; test: Inhibition of 12-(R)-hydroxyeicosatetraenoic acid (HETE)-induced chemotaxis; type: functional, organism-based
Cavia porcellus [12] = test: In vivo activity for topical application using LTB4-induced […] intradermal chemotaxis assay.; type: functional
HL-60 [13] = test: Inhibitory activity against LTB4 production in HL60s.; type: functional, cell-based; settings: Homo sapiens
Homo sapiens [14] = organism: Homo sapiens; test: Inhibitory activity against LTB4 production in PMNs.; type: functional, organism-based
Homo sapiens [15] = organism: Homo sapiens; test: Inhibitory activity against HETE-induced chemotaxis; type: functional, organism-based
Canis lupus familiaris [16] = test: In vivo activity for intravenous administration using LTB4-induced canine intradermal chemotaxis assay.
Homo sapiens [17] = organism: Homo sapiens; test: Potency against LTB4 binding to its receptor on eosinophils.; type: functional, organism-based
Mus musculus [18] = test: In vivo murine epidermal inflammation for topical application.; type: functional
How it was run: (§2)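 PMA (25 μg) in acetone applied to the dorsal surface of one mouse ear, with vehicle on the other ear. Test compound applied topically with the PMA in acetone. At 18 h, ears were removed and weighed. Edema is weight gain versus the contralateral ear, and MPO was also assayed. ED50 is in mg.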

HL-60 [19] = test: Inhibitory activity against PGE-2 production in HL60s.; type: functional, cell-based; settings: Homo sapiens
Homo sapiens [20] = organism: Homo sapiens; test: Potency against LTB4-induced eosinophil chemotaxis.; type: functional, organism-based
Mus musculus [21] = test: Compound measured by topical application using Murine epidermal inflammation assay; type: functional; how it was run: as §2
Homo sapiens [22] = organism: Homo sapiens; test: Tested for the ability to inhibit Leukotriene B4 (LTB4) induced chemotaxis. (Test compound added to upper and lower wells); type: functional, organism-based; how it was run: as §1
Cavia porcellus [23] = test: In vivo guinea pig (oral) SCOA-induced colitis activity of the compound.
Cavia porcellus [24] = test: In vivo activity for oral administration using LTB4-induced guinea pig intradermal chemotaxis assay.
Cavia porcellus [25] = test: In vivo activity for intravenous administration using LTB4-induced guinea pig intradermal chemotaxis assay.

T1 sequence (Q15722 whole entry): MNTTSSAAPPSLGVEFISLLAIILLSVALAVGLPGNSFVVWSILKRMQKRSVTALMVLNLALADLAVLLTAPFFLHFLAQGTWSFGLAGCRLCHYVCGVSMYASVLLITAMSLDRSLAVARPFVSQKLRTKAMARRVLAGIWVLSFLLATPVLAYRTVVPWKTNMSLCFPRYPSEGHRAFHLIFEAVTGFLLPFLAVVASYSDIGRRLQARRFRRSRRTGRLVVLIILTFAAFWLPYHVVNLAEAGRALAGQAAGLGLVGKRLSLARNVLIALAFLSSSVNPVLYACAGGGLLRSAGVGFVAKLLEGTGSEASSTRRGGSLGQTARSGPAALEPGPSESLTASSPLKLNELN

CCCc1c(OCCCOc2ccc(C(N)=O)c(OC)c2CCC)ccc2c1OC(C(=O)O)CC2 (stereo not given)
IC50 (Leukotriene B4 receptor): 350 nM | IC50 (Homo sapiens [1]; Homo sapiens): 920 nM | IC50 [2]: 140 nM

CCCc1c(OCCCOc2ccc(-c3cocn3)c(OC)c2CCC)ccc2c1OC(C(=O)O)CC2 (stereo not given)
IC50 (Leukotriene B4 receptor): 430 nM | IC50 (Homo sapiens [1]; Homo sapiens): 230 nM | IC50 [2]: 100 nM

CCCc1c(OCCCOc2ccc(-c3cscn3)c(OC)c2CCC)ccc2c1OC(C(=O)O)CC2 (stereo not given)
IC50 (Leukotriene B4 receptor): 287 nM | IC50 (Homo sapiens [1]; Homo sapiens): 90 nM | IC50 [2]: 93 nM

CCCc1c(OCCCOc2ccc(-c3csc(N)n3)c(OC)c2CCC)ccc2c1OC(C(=O)O)CC2 (stereo not given)
IC50 (Leukotriene B4 receptor): 1500 nM | IC50 [2]: 320 nM

CCCc1c(OCCCOc2ccc(-c3csc(SCc4ccccc4)n3)c(OC)c2CCC)ccc2c1OC(C(=O)O)CC2 (stereo not given)
IC50 (Leukotriene B4 receptor): > 10000 nM | IC50 [2]: 5800 nM

CCCc1c(OCCCOc2ccc(-c3coc(C)n3)c(OC)c2CCC)ccc2c1OC(C(=O)O)CC2 (stereo not given)
IC50 (Leukotriene B4 receptor): > 10000 nM | IC50 [2]: 1100 nM

CCCc1c(OCCCOc2ccc(-c3cc[nH]n3)c(OC)c2CCC)ccc2c1OC(C(=O)O)CC2 (stereo not given)
IC50 (Leukotriene B4 receptor): 1200 nM | IC50 [2]: 610 nM

CCCc1c(OCCCOc2ccc(-c3csc(S)n3)c(OC)c2CCC)ccc2c1OC(C(=O)O)CC2 (stereo not given)
IC50 (Leukotriene B4 receptor): 520 nM | IC50 (Homo sapiens [1]; Homo sapiens): 1200 nM | IC50 [2]: 890 nM

CCCc1c(OCCCOc2ccc(-c3csc(OC)n3)c(OC)c2CCC)ccc2c1OC(C(=O)O)CC2 (stereo not given)
IC50 (Leukotriene B4 receptor): > 10000 nM | IC50 [2]: 1150 nM

CCCc1c(OCCCOc2ccc(-c3csc(SC)n3)c(OC)c2CCC)ccc2c1OC(C(=O)O)CC2 (stereo not given)
IC50 (Leukotriene B4 receptor): 18600 nM | IC50 [2]: 2800 nM

CCCc1c(OCCCOc2ccc(-c3cscn3)c(OC)c2CC2CC2)ccc2c1OC(CCC(=O)O)CC2 (stereo not given)
IC50 [3]: 12.3 nM | IC50 (Homo sapiens [1]; Homo sapiens): 7 nM | IC50 (Homo sapiens [4]): 49 nM

CCCc1c(OCCCOc2ccc(-c3ccno3)c(OC)c2CCC)ccc2c1OC(C(=O)O)CC2 (stereo not given)
IC50 (Leukotriene B4 receptor): 1600 nM | IC50 [2]: 770 nM

CCCc1c(OCCCOc2ccc(-c3c[nH]cn3)c(OC)c2CCC)ccc2c1OC(C(=O)O)CC2 (stereo not given)
IC50 (Leukotriene B4 receptor): 1200 nM | IC50 [2]: 520 nM

CCCc1c(OCCCOc2ccc(-c3c[nH]nn3)c(OC)c2CCC)ccc2c1OC(C(=O)O)CC2 (stereo not given)
IC50 [3]: 5.2 nM | IC50 (Homo sapiens [1]; Homo sapiens): 130 nM | IC50 (Homo sapiens [4]): 88 nM

C=CCc1c(OCCCOc2ccc3c(c2CCC)OC(C(=O)O)CC3)ccc(-c2cscn2)c1OC (stereo not given)
IC50 (Leukotriene B4 receptor): 110 nM | IC50 (Homo sapiens [1]; Homo sapiens): 23 nM | IC50 [2]: 25 nM

CCCc1c(OCCCOc2ccc(-c3c[nH]c(SCc4ccccc4)n3)c(OC)c2CCC)ccc2c1OC(C(=O)O)CC2 (stereo not given)
IC50 [3]: 750 nM | IC50 (Homo sapiens [4]): 430 nM

CCCc1c(OCCCOc2ccc(-c3cscn3)c(OC)c2CC2CC2)cccc1OCC(=O)O
IC50 [3]: 15.5 nM | IC50 (Homo sapiens [1]; Homo sapiens): 220 nM | IC50 (Homo sapiens [4]): 360 nM

CCCc1c(OCCCOc2ccc(-c3cscn3)c(OC)c2CCC)ccc2c1OC(CCC(=O)O)CC2 (stereo not given)
IC50 (Leukotriene B4 receptor): 1540 nM | IC50 (Homo sapiens [1]; Homo sapiens): 70 nM | IC50 [2]: 26 nM

CCCc1c(OCCCOc2ccc(-c3cscn3)c(OC)c2CC2CC2)ccc2c1OC(C(=O)O)CC2 (racemic)
ED50 (Canis lupus familiaris [5]): 0.2 mg/kg | IC50 (Homo sapiens [1]; Homo sapiens): 48 nM | IC50 (Homo sapiens [6]): 1410 nM | IC50 (Homo sapiens [7]; Homo sapiens): 67 nM | ED50 (Mus musculus [8]; Mus musculus, read-out: ED50): 7.1 mg/kg | IC50 (Homo sapiens [9]): 5900 nM | ED50 (Cavia porcellus [10]): 2.3 mg/kg | IC50 (Homo sapiens [11]): 106 nM | ED50 (Cavia porcellus [12]): 18 ng

CCCc1c(OCCCOc2ccc(-c3cscn3)c(OC)c2CC2CC2)ccc2c1OC(C(=O)O)CC2 (stereo in doubt; 35)
ED50 (Canis lupus familiaris [5]): 0.74 mg/kg | IC50 (HL-60 [13]): 660 nM | IC50 (Homo sapiens [1]): 57 nM | IC50 (Homo sapiens [7]): 89 nM | ED50 (Mus musculus [8]): 12 mg/kg | IC50 (Homo sapiens [14]): 520 nM | IC50 (Homo sapiens [15]): 106 nM | ED50 (Canis lupus familiaris [16]): 0.02 mg/kg | IC50 (Homo sapiens [17]): 2.6 nM | ED50 (Mus musculus [18]): 0.8 mg | IC50 (HL-60 [19]): 928 nM | ED50 (Cavia porcellus [10]): 3.4 mg/kg | IC50 (Homo sapiens [20]): 9 nM | ED50 (Cavia porcellus [12]): 70 ng

CCCc1c(OCCCOc2ccc(-c3cscn3)c(OC)c2CC2CC2)ccc2c1OC(C(=O)O)CC2 (stereo in doubt; -/-35)
ED50 (Mus musculus [21]): 0.98 mg | IC50 (Homo sapiens [1]): 79 nM | ED50 (Mus musculus [8]): 11.7 mg/kg | ED50 (Cavia porcellus [10]): 5.9 mg/kg | ED50 (Cavia porcellus [12]): 98 ng

CCCc1c(OCCCOc2ccc(C(C)=O)c(OC)c2CCC)ccc2c1OC(C(=O)O)CC2 (stereo not given) [SC-41390]
IC50 (Homo sapiens [22]): 832 nM | ED50 (Cavia porcellus [23]): 20 mg/kg | IC50 (Homo sapiens [1]; Homo sapiens): 920 nM | ED50 (Mus musculus [8]; Mus musculus, read-out: ED50): 28 mg/kg | ED50 (Cavia porcellus [24]): 1.7 mg/kg | ED50 (Cavia porcellus [25]): 0.5 mg/kg | ED50 (Cavia porcellus [12]): 340 ng
